Bioassay records: PubChem, several laboratories
An excerpt weighted towards active compounds, which were near 2.6% of everything screened.
SENP6 inh: inhibitors of human SENP6 protease. Q9GZR1. Recombinant SENP6 catalytic domain, aminoluciferin luminescence. inhibition, % at 10 µM. actives 1.8% (n = 330,000). AID 2599;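 active means inhibition above about 50% at the single tested dose, limit read from the data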
Target sequence (Q9GZR1 628-1112 limits assumed): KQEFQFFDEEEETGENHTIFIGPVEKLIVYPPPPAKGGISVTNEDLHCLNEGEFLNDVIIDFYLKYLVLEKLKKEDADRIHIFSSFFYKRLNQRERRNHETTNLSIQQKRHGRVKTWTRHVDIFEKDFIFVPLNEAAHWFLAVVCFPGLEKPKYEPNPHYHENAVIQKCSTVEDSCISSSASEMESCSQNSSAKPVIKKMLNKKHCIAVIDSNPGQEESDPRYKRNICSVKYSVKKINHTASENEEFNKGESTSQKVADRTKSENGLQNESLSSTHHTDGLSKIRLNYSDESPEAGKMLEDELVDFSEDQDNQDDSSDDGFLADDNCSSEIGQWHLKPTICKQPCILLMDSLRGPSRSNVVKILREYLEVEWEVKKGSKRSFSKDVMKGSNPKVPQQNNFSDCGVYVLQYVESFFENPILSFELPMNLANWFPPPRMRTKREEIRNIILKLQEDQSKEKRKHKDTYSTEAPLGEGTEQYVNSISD
SENP8 block-1: blocks the human protease SENP8 | purified SENP8, Z-RLRGG-aminoluciferin cleavage, luminescence | inhibition, % at 10 µM | actives 1.2% (n = 330,000) | AID 2540; in the data active means inhibition above about 50%
Target sequence (Q96LD8 whole entry, looked up): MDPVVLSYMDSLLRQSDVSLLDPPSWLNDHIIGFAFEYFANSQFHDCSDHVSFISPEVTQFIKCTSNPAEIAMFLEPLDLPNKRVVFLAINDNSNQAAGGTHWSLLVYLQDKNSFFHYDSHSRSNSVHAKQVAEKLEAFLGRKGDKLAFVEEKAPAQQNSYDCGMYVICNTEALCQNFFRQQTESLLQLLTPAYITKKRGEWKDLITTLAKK
SENP1 FRET inh: blocks the human SENP1 SUMO protease catalytic domain; actives 0.21% (n = 360,000); Q9P0U3; recombinant SENP1 catalytic domain, CyPet-SUMO1-YPet FRET cleavage; inhibition, % at 10 µM;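 active means inhibition at least 30% at 10 µM, raw YFP signal under a set limit, fluorescence ratio 0.5 to 1.5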
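Test system: human SENP1 catalytic domain; medium: Tris pH 8 buffer plus EDTA, NaCl, BME, BSA, NP40, catalase; incubation: 50 min reaction at room temperature; technique: FRET, CFP and YFP emission; controls: no-enzyme low control and enzyme-plus-DMSO high control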
SENP8 block-2: SENP8 (human) protease inhibition. Q96LD8. recombinant SENP8, Nedd8 substrate fluorescence. inhibition, % at 20 µM. actives 0.64% (n = 360,000); in the data active means inhibition mostly above about 40%, no sharp cut-off; inactive means mostly below about 27%
UCH37 DUB inh: human UCH37 deubiquitinating enzyme inhibition; purified proteasome/UCH37, Ub-AMC cleavage fluorescence; Q9Y5K5; actives 0.33% (n = 330,000); inhibition, % (no concentration beside the values);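 active means mean inhibition over replicate wells above about 20%, limit read from the data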
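system = Proteasome-associated human UCH37 deubiquitinase | amount = 0.15 nM proteasome as dispensed | medium = pH 7.4 Tris-HCl (50 mM) with ovalbumin, ATP-MgCl2, DTT | incubation = 30 min preincubation with enzyme, 25 min cleavage at room temperature | detection = AMC fluorescence 355/460 nm | read-out basis = percent inhibition | controls = no-proteasome and no-compound wells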
SENP7 inh: inhibitors of human SENP7 protease; recombinant SENP7, Z-RLRGG-aminoluciferin luminescence, 40 min; AID 434973; inhibition, % at 5 µM; actives 1.5% (n = 330,000);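 active means inhibition above about 50% at the single test dose, limit read from the data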
SENP8 conf: confirmation of human SENP8 protease inhibitors; shares compounds with SENP7 inh; Recombinant SENP8, Z-RLRGG-aminoluciferin luminescence, 60 min; inhibition, % at 12.5 µM; actives 40% (n = 6,200); AID 488912;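 active means mean inhibition across replicates above about 50%, limit read from the data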
SENP6 confirm: human SENP6 inhibition, confirmed. shares compounds with SENP7 inh. recombinant SENP6, Z-RLRGG-aminoluciferin luminescence. inhibition, % at 12.5 µM. actives 58% (n = 6,200). AID 488915
SENP7 confirm: human SENP7 inhibition, confirmed; AID 488917; inhibition, % at 12.5 µM; actives 69% (n = 6,200); recombinant SENP7, Z-RLRGG-aminoluciferin luminescence, 40 min; shares compounds with SENP7 inh
Casp3 SENP sel: selectivity test for SENP inhibitors: human caspase-3 inhibition | inhibition, % at 12.5 µM | shares compounds with SENP7 inh | purified caspase-3, Z-DEVD-aminoluciferin luminescence, 60 min | AID 488918 | actives 60% (n = 6,200);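 active means mean inhibition above about 50%, limit read from the data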
Luc interf: interferes with luciferase luminescence in SENP counter-screen | Pre-incubated SENP8/Z-RLRGG-aminoluciferin, luciferase luminescence interference | AID 488919 | actives 39% (n = 6,200) | shares compounds with SENP7 inh | inhibition, % at 12.5 µM;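 active means mean inhibition above about 50% when retested at one dose, limit read from the data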
Large screens that a line does not name were inactive (follow-up assays come after a bar, where shown).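 How the source made its calls, unless noted: active means mean inhibition above about 50% in the one-dose retest (limit read from the data); inactive means the rest.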

O=C(CCCN1C(=O)/C(=C/c2ccccc2Cl)SC1=S)NCCCN1CCOCC1	SENP6 inh 52 | SENP8 conf 50 | SENP6 confirm inactive | SENP7 confirm 65 | Casp3 SENP sel inactive | Luc interf inactive
CC(C)c1ccc(C(=O)N(c2ccccn2)C(C)c2ccco2)cc1 (stereo not drawn)	none
Cc1csc2c(=O)sc(NC(=O)c3ccco3)nc12	none
O=S(=O)(NN=Cc1ccc2c(c1)OCO2)c1ccccc1	none (no result: SENP6 inh, SENP8 block-1, SENP1 FRET inh, SENP8 block-2, SENP7 inh)
Cc1cc(C)c(S(=O)(=O)c2ccccc2)c(Cl)n1	none
Cc1cccc2[nH]c(-c3ccc(NC(=O)c4ccco4)cc3)nc12	SENP6 inh 91, SENP8 block-1 77, SENP7 inh 90 | SENP8 conf inactive | SENP6 confirm 80 | SENP7 confirm 96 | Casp3 SENP sel 75 | Luc interf 78
O=C1c2ccc(-c3ccc4c(c3)C(=O)N(CCCO)C4=O)cc2C(=O)N1CCCO	none
N/C(=N\N=Cc1ccc(F)cc1)NN=Cc1ccc(F)cc1	none (no result: SENP6 inh, SENP8 block-1, SENP1 FRET inh, SENP8 block-2, SENP7 inh)
Cc1ccc(C(=O)OCC(=O)Nc2ccccc2Cl)c(O)c1	SENP7 inh 66 | SENP8 conf inactive | SENP6 confirm inactive | SENP7 confirm inactive | Casp3 SENP sel inactive | Luc interf inactive
O=C(O)c1ccc(Nc2cnc3ccccc3n2)cc1	SENP6 inh 93, SENP8 block-1 88, SENP7 inh 97 | SENP8 conf 92 | SENP6 confirm 92 | SENP7 confirm 100 | Casp3 SENP sel 97 | Luc interf 87
CCCCN1C(=O)/C(=C/C=C2\N(C)c3ccccc3C2(C)C)SC1=S	none (no result: SENP1 FRET inh, SENP8 block-2)
CC(=NNC(N)=O)C1CC(Cc2ccccc2)C(=O)O1 (stereo not drawn)	none (no result: SENP6 inh, SENP8 block-1, SENP1 FRET inh, SENP8 block-2, SENP7 inh)
COc1ccc(C=NN=C2SC(CC(=O)O)C(=O)N2c2ccc(O)cc2)cc1 (stereo not drawn)	none (no result: SENP6 inh, SENP8 block-1, SENP1 FRET inh, SENP8 block-2, SENP7 inh)
CC1=CC(c2ccccc2)=Nc2ccc(C)cc2N1	SENP6 inh 60 | SENP8 conf 55 | SENP6 confirm inactive | SENP7 confirm 66 | Casp3 SENP sel 81 | Luc interf 80
CCN1CCN(C(=O)c2ccc(-c3nc4ccccc4s3)s2)CC1	SENP6 inh 61 | SENP8 conf 56 | SENP6 confirm 52 | SENP7 confirm 82 | Casp3 SENP sel 69 | Luc interf inactive
Nc1c(C(=O)Nc2ccc3c(c2)OCCO3)nnn1Cc1cccc(Br)c1	SENP6 inh 67.7, SENP7 inh 58.2 | SENP8 conf inactive | SENP6 confirm inactive | SENP7 confirm 84.8 | Casp3 SENP sel inactive | Luc interf 66.4
Cn1ccc(C(=O)NN=Cc2ccncc2)n1	none (no result: SENP6 inh, SENP8 block-1, SENP1 FRET inh, SENP8 block-2, SENP7 inh)
O=C(Nc1ccc(Cl)cc1Cl)c1ccc(Br)o1	SENP6 inh 68.6, SENP8 block-1 55.2 | SENP8 conf inactive | SENP6 confirm inactive | SENP7 confirm inactive | Casp3 SENP sel inactive | Luc interf inactive
Clc1ccc(OCc2nc(-c3ccncc3)no2)c(Br)c1	none
O=c1c2ccccc2nnn1CSc1ccc2c(c1)OCCO2	SENP7 inh 62.9 | SENP8 conf 72.5 | SENP6 confirm 70.4 | SENP7 confirm 87.1 | Casp3 SENP sel 71.8 | Luc interf 71.0
COC(=O)Nc1ccc(OCc2ccccc2)cc1	SENP6 inh 73 | SENP8 conf 53 | SENP6 confirm 51 | SENP7 confirm 82 | Casp3 SENP sel 63 | Luc interf inactive
COc1cccc(-c2nc(-c3ccc(NC(=O)c4cccnc4)cc3)no2)c1	none
CCN(C=Nc1sc2c(c1C#N)CCCCC2)CC	none (no result: SENP6 inh, SENP8 block-1, SENP1 FRET inh, SENP8 block-2, SENP7 inh)
O=C(Nc1ccc(-c2n[nH]c(=S)o2)cc1)c1ccccc1Br	SENP6 inh 80 | SENP8 conf 57 | SENP6 confirm 54 | SENP7 confirm 80 | Casp3 SENP sel 74 | Luc interf 62
COc1ccc(C(=O)Nc2ccc3c(c2)OCCO3)cc1Br	SENP6 inh 72.3, SENP8 block-1 56.1, SENP7 inh 61.5 | SENP8 conf inactive | SENP6 confirm inactive | SENP7 confirm 79.8 | Casp3 SENP sel 53.8 | Luc interf inactive
COC(=O)c1ccc(-c2ccc(C=NNC(=O)CC3(C)OCCCO3)o2)cc1	none (no result: SENP6 inh, SENP8 block-1, SENP1 FRET inh, SENP8 block-2, SENP7 inh)
Cc1cc(N2CCN(C)CC2)nc2ccc(NC(=S)N3CCN(c4ccc(Cl)cc4)CC3)cc12	SENP6 inh 55 | SENP8 conf inactive | SENP6 confirm inactive | SENP7 confirm inactive | Casp3 SENP sel inactive | Luc interf inactive
c1ccc(-c2nnc(-c3ccccn3)s2)nc1	SENP6 inh 90, SENP8 block-1 83, SENP7 inh 89 | SENP8 conf 91 | SENP6 confirm 93 | SENP7 confirm 102 | Casp3 SENP sel 96 | Luc interf 88
COc1ccc(C=NNC(=O)CCCC(=O)NC2CCCCC2)cc1	none (no result: SENP6 inh, SENP8 block-1, SENP1 FRET inh, SENP8 block-2, SENP7 inh)
COc1ccc(NC(=S)Nc2cccc3cnccc23)cc1	SENP6 inh 88, SENP7 inh 67 | SENP8 conf inactive | SENP6 confirm inactive | SENP7 confirm inactive | Casp3 SENP sel inactive | Luc interf inactive
Cc1ccc(NC(=O)N2CCc3ccccc32)cc1C	SENP6 inh 90, SENP8 block-1 82, SENP7 inh 92 | SENP8 conf 91 | SENP6 confirm 91 | SENP7 confirm 99 | Casp3 SENP sel 88 | Luc interf 81
COC(=O)NN=Cc1cccs1	none (no result: SENP6 inh, SENP8 block-1, SENP1 FRET inh, SENP8 block-2, SENP7 inh)
CCOc1ccc(OCc2cccc(C(=O)O)c2)cc1	SENP6 inh 99, SENP8 block-1 96, SENP7 inh 100 | SENP8 conf inactive | SENP6 confirm 100 | SENP7 confirm 103 | Casp3 SENP sel 99 | Luc interf 98
Fc1ccc2c(Cl)c(-c3nnc(-c4cccs4)o3)sc2c1	SENP7 inh 69 | SENP8 conf inactive | SENP6 confirm inactive | SENP7 confirm inactive | Casp3 SENP sel inactive | Luc interf inactive
O=c1oc2ccccc2n1CCn1c2ccccc2c2nc3ccccc3nc21	none
